Compound activity as filed in PubChem BioAssay.
Many of the other results were omitted from the sample, so hits are more common in it than they were.
PTEN del growth: suppresses growth of cells with PTEN deletion; HCT116 PTEN-null viability, CellTiter-Glo, 60 h; active compounds read low; viability, % at 10 µM; hit rate 1.2% among 140,000; AID 827;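 active means viability at or below a set limit, 4 SD under the median of all tested compounds, cut at about 3.7% in these data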;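 further: PTEN knockout HCT116 line with beta catenin targeted HCT116 as companion control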
bCat KO growth: beta-catenin-lacking colon tumor cell growth suppression | HCT116 beta-catenin knockout viability, CellTiter-Glo, 60 h; active compounds read low | viability, % at 10 µM | hit rate 1.5% among 140,000 | AID 818;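 active means viability at or under a set limit, the compound median less 4 SD, cut at about 6% in these data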;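 further: 0% = Hyamine 1622 control at 20 µM and 100% = untreated cell control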
Fibroblast inh: blocks proliferation of human lung fibroblasts | viability, % at 10 µM | AID 719 | LL 47 human lung fibroblast viability, ATP luminescence; active compounds read low | hit rate 1.1% among 85,000;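 active means viability at or below 50% in the single dose screen; inactive means viability above 50%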;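 further: compound exposure lasted 72 h before the ATP readout; 100% = median luminescence of untreated cell-only wells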
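Material: human LL 47 lung fibroblast cells; quantity: 1,150 cells/well; medium: IMEM plus 15% FBS; doses: 0.1% DMSO in all compound wells; timing: overnight attachment after seeding, then 72 h compound exposure at 37 °C; detection: CellTiter-Glo luminescence; measure: % viability of median cell-only signal; controls: cell-only wells, no compound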
HUVEC inhibit: inhibitors of human endothelial cell proliferation | AID 648 | viability, % at 10 µM (by protocol) | hit rate 1.1% among 86,000 | HUVEC proliferation, CellTiter-Glo luminescence, 72 h; active compounds read low;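 active means viability at or below 30%; inactive means viability above 30%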;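 further: 100% = median luminescence of DMSO-only cell control wells on each plate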
H69AR growth 86K: growth inhibitors of human H69AR lung tumor cells; H69AR lung tumor viability, ATP luminescence, 72 h; active compounds read low; viability, % at 10 µM; AID 598; hit rate 6% among 85,000;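 active means viability at or below 40%; inactive means viability above 40%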;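 further: multidrug resistant small cell line overexpressing MRP-1 efflux transporter; 100% = mean luminescence of untreated control wells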
Starred values were filed as active, the others as inactive; . = no result shown.

SMILES	PTEN del growth	bCat KO growth	Fibroblast inh	HUVEC inhibit	H69AR growth 86K
N#Cc1c(NC(=O)CSc2ccccn2)oc(-c2ccccc2)c1-c1ccccc1	102.9	90.0	104.6	96.7	82.1
CCN(CC)C(=S)SSC(=S)N(CC)CC	0.9*	1.1*	.	.	.
CCc1cc(-c2[nH]ncc2-c2ccc3c(c2)OCO3)c(O)cc1O	44.7	48.0	71.3	9.7*	78.7
Cc1cc(C)n(-c2nnc3n2N=C(c2c[nH]c4ccccc24)CS3)n1	17.8	17.2	55.1	57.7	17.1*
COC(=O)C1=C(N)Oc2cc(C)[nH]c(=O)c2C1c1cc(OC)c(OC)c(OC)c1 (centres undefined)	84.7	89.5	106.0	98.4	88.4
Cc1ccc2[nH]c(SCC(=O)N3CCOCC3)nc2c1C	97.3	87.1	99.3	90.4	94.4
CSc1ccc(C2C(C#N)=C(N)Oc3c2ccc(=O)c2c(C)oc(C)c32)cc1 (centres undefined)	80.1	75.9	95.0	63.9	10.4*
COc1ccccc1-c1c(C(F)(F)F)oc2cc(OCC(=O)Nc3ccccc3C(F)(F)F)ccc2c1=O	84.4	87.1	.	.	.
O=C(/C=C/c1ccc2c(c1)OCO2)c1ccco1	20.1	18.5	.	.	.
Cc1cc2c(c(=O)n1C1CC1)C(c1cccc(Cl)c1)C(C#N)=C(N)O2 (centres undefined)	90.2	99.0	95.2	96.0	79.6
Cc1c(C(=O)OCCOC(C)C)[nH]c2c1C(=O)CC(c1ccco1)C2 (centres undefined)	13.0	11.8	63.7	57.4	41.5
Cc1ccnc(N2CCCC(C(=O)NCc3cccs3)C2)n1 (centres undefined)	93.7	90.4	98.1	96.5	94.4
O=C(O)C1CC(=O)N(c2ccc(OCc3ccc(Cl)cc3Cl)cc2)C1 (centres undefined)	3.2*	3.3*	104.4	73.4	94.5
CCOC(=O)N1CCN(c2c(NCc3cccs3)c(=O)c2=O)CC1	38.4	42.6	85.2	70.4	31.0*
COc1ccccc1OCCCCN1CCN(c2ccccc2OC)CC1	59.8	56.4	96.8	57.5	75.0
C[C@]12CC[C@@H]3c4ccc(O)cc4CC[C@H]3[C@@H]1CCC2=O	75.5	77.7	92.9	77.8	81.3
Cc1ccccc1C(=O)NC(NCC1CCCO1)C(Cl)(Cl)Cl (centres undefined)	88.1	95.8	.	.	.
Cc1cccc(OCCN2CSC(=S)N(C)C2)c1	30.7	6.7	61.0	21.4*	1.5*
Cc1cc2c(cc(C(=O)OCC(=O)NCc3ccco3)n2C)s1	27.4	24.5	71.4	57.9	27.4*
[O-][n+]1onc2c3ccnnc3ccc21	93.2	91.1	91.8	104.3	38.0*
CC1=C(C(=O)OCc2ccc3c(c2)OCO3)C(c2ccccc2OCc2ccccc2)NC(=O)N1 (centres undefined)	55.7	59.7	96.0	86.3	77.3
CCN1C(=O)/C(=C/c2ccc(C)s2)NC1=S	98.8	83.0	101.9	96.7	4.1*
Cc1nc(Oc2ccccc2)c2oc3ccccc3c2n1	84.2	72.5	98.0	109.5	82.3
CCCCN(CC)C(=O)CSc1nc2ccccc2c(=O)n1CC1COc2ccccc2O1 (centres undefined)	67.0	77.9	89.0	89.5	60.8
COC(=O)CSC1=C(C#N)C(c2cccc(F)c2)CC(=O)N1 (centres undefined)	39.4	39.7	92.6	89.8	28.4*
SMILES	PTEN del growth	bCat KO growth	Fibroblast inh	HUVEC inhibit	H69AR growth 86K
CCOC(=O)C1=C(C)NC(=S)N(C(C)=O)C1c1ccc(Cl)cc1 (centres undefined)	0.9*	1.1*	89.5	78.4	70.3
CCN(CC)c1ccc(N=Cc2ccc([N+](=O)[O-])o2)cc1	1.9*	4.7*	.	.	.
CCCn1c(=O)c(C(=O)Nc2cnccn2)c(O)c2ccccc21	.	.	105.1	114.3	97.2
O=C(CCCCn1c(=O)c2ccccc2n(Cc2ccc(Cl)cc2)c1=O)NCc1ccco1	42.0	53.1	54.3	52.0	15.5*
N#CCSc1nc2c(sc(=S)n2Cc2ccco2)c(=O)n1-c1ccc(F)cc1	22.2	23.5	73.8	88.0	39.9*
CC1CCCC(NC(=O)c2cn(C)c3ccc(S(=O)(=O)N4CCCC4)cc3c2=O)C1C (centres undefined)	67.5	53.9	80.5	77.4	76.0
Cc1ccc(NC(=O)CN2C(=O)N/C(=C/c3ccco3)C2=O)cc1	89.4	91.5	.	.	.
CC/C(=N\NC(=O)C(N)=O)c1ccccc1O	80.5	74.7	.	.	.
C=CCn1c(NCc2c[nH]c3ccccc23)nc2ccccc21	63.8	66.6	100.1	77.8	56.9
COc1ccc(-c2cnnc(N/N=C/c3ccc(O)c(O)c3)n2)cc1	2.9*	4.5*	.	.	.
O=C1CC(N(CCc2ccccc2)C(=S)Nc2ccccc2)C(=O)N1c1ccc(Br)cc1 (centres undefined)	2.8*	1.9*	.	.	.
